Experimental data from ChEMBL document CHEMBL2062498, “3-Arylcoumarin derivatives manifest anti-proliferative activity through Hsp90 inhibition” (ACS Med Chem Lett, 2012).

What was measured:
SK-BR-3 = test: Antiproliferative activity against estrogen receptor-negative Her2 overexpressing in human SKBR3 cells; format: functional, cell-based
How it was run: (§1)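 IC50 values for growth inhibition are reported as means ± standard deviations from at least two separate experiments, each run in triplicate.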

MCF7 = test: Antiproliferative activity against estrogen receptor-positive in human MCF7 cells; format: functional, cell-based; how it was run: as §1
[1] = molecular target: Heat shock protein HSP 90-beta (Homo sapiens) (UniProt P08238); test: Inhibition of HSP90 in human MCF7 cells assessed as degradation of Raf1 protein after 24 hrs by Western blot analysis; format: cell-based
Chain of Heat shock protein HSP 90-beta (Homo sapiens) (P08238 whole entry): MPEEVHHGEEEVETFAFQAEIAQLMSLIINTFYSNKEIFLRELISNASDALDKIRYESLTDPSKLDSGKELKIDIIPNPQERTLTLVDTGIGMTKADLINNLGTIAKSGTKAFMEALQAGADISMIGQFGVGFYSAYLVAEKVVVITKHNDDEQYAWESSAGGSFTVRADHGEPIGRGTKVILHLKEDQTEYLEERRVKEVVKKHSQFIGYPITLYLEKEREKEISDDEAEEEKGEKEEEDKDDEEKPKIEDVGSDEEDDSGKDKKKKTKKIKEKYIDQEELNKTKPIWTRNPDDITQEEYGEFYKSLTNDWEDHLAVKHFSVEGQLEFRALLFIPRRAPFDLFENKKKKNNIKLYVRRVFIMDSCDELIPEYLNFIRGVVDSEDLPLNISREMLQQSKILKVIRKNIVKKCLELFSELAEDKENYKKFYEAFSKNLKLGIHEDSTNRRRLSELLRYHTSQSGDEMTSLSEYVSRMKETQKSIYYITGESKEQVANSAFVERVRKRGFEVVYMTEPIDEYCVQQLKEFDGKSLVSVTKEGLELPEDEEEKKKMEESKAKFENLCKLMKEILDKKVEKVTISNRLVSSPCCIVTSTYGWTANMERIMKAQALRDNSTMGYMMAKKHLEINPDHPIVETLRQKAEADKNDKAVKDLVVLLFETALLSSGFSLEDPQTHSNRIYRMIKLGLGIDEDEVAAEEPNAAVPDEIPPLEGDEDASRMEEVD
How it was run: (§2)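 MCF-7 breast cancer cells were exposed to a range of test concentrations (μM) for 24 h, then lysed. Lysates were immunoblotted for the Hsp90-dependent clients Raf-1 and Akt, and also for Hsp90 itself. Actin served as the non-Hsp90-dependent reference protein.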

[2] = molecular target: Heat shock protein HSP 90-beta (Homo sapiens) (UniProt P08238); test: Inhibition of HSP90 in human MCF7 cells assessed as degradation of Akt protein after 24 hrs by Western blot analysis; format: cell-based; how it was run: as §2

Compound	IC50 (SK-BR-3)	IC50 (MCF7)	inhibition [1]	inhibition [2]
Cc1c(OC2CCN(C)CC2)ccc2cc(-c3ccc(Cl)cc3)c(=O)oc12	4.94 µM	1.24 µM	–	–
CN1CCC(Oc2ccc3cc(-c4cccc(C#N)c4)c(=O)oc3c2)CC1	10.6 µM	8.42 µM	–	–
Cc1c(OC2CCN(C)CC2)ccc2cc(-c3ccc(OC(F)(F)F)cc3)c(=O)oc12	4.51 µM	1.65 µM	–	–
CN1CCC(Oc2ccc3cc(-c4cc5ccccc5o4)c(=O)oc3c2)CC1	5.84 µM	4.93 µM	–	–
CN1CCC(Oc2ccc3cc(-c4cccc(F)c4)c(=O)oc3c2)CC1	24.9 µM	7.67 µM	–	–
COc1ccc(-c2cc3ccc(OC4CCN(C)CC4)c(C)c3oc2=O)cc1	5.52 µM	1.97 µM	–	–
Cc1c(OC2CCN(C)CC2)ccc2cc(-c3ccc(F)cc3)c(=O)oc12	7.38 µM	3.83 µM	–	–
CN1CCC(Oc2ccc3cc(-c4cccc(Cl)c4)c(=O)oc3c2)CC1	9.46 µM	5.79 µM	–	–
Cc1c(OC2CCN(C)CC2)ccc2cc(-c3ccccc3)c(=O)oc12	14.3 µM	7.72 µM	–	–
CN1CCC(Oc2ccc3cc(-c4ccccc4)c(=O)oc3c2)CC1	38.4 µM	29 µM	–	–
CN1CCC(Oc2ccc3cc(-c4ccc(F)cc4)c(=O)oc3c2)CC1	43.9 µM	10.5 µM	–	–
Cc1c(OC2CCN(C)CC2)ccc2cc(-c3ccc4c(c3)OCO4)c(=O)oc12	5.21 µM	3.71 µM	–	–
CN1CCC(Oc2ccc3cc(-c4ccc(OC(F)(F)F)cc4)c(=O)oc3c2)CC1	5.78 µM	4.12 µM	–	–
CN1CCC(Oc2ccc3cc(-c4ccc(C(C)(C)C)cc4)c(=O)oc3c2)CC1	4.42 µM	2.36 µM	–	–
CN1CCC(Oc2ccc3cc(-c4cc5ccccc5s4)c(=O)oc3c2)CC1	0.98 µM	0.81 µM	Dose-dependent effect	Dose-dependent effect
CN1CCC(Oc2ccc3cc(-c4ccc(-c5ccccc5)cc4)c(=O)oc3c2)CC1	3.33 µM	3.08 µM	–	–
Cc1ccc(-c2cc3ccc(OC4CCN(C)CC4)cc3oc2=O)cc1	11.2 µM	8.6 µM	–	–
CN1CCC(Oc2ccc3cc(-c4ccccc4-c4ccccc4)c(=O)oc3c2)CC1	15.6 µM	15.6 µM	–	–
CN1CCC(Oc2ccc3cc(-c4ccc(Cl)cc4)c(=O)oc3c2)CC1	8.24 µM	3.89 µM	–	–
CN1CCC(Oc2ccc3cc(-c4ccc(Oc5ccccc5)cc4)c(=O)oc3c2)CC1	4.43 µM	1.45 µM	–	–
CN1CCC(Oc2ccc3cc(-c4cccc(C(F)(F)F)c4)c(=O)oc3c2)CC1	9.21 µM	4.64 µM	–	–
CN1CCC(Oc2ccc3cc(-c4ccc5c(c4)OCO5)c(=O)oc3c2)CC1	14.8 µM	8.79 µM	–	–
CN1CCC(Oc2ccc3cc(-c4ccccc4Cl)c(=O)oc3c2)CC1	25.4 µM	10.6 µM	–	–
COc1ccc(-c2cc3ccc(OC4CCN(C)CC4)cc3oc2=O)cc1	29.9 µM	16.9 µM	–	–
